Measured values: ChEMBL document CHEMBL3244361, “B/C-cis- and -trans-1,3,4,9,10,10a-Hexahydro-2H-10,4a-methanoiminoethanophenanthrene (homo- and homoisomorphinan) derivatives as analgesics” (J Med Chem, 1977)
The source made the active and inactive calls. No cut-off for these calls is given here.

Legend:
[1] = test system: Rhesus monkey; experiment: Physical dependence capacity in rhesus monkey assessed as suppression/precipitation of abstinence syndrome at 4 mg/kg; conditions: in vivo
[2] = test system: Mus musculus; experiment: Analgesic activity in sc dosed mouse by hot plate assay; type: functional
[3] = test system: Rhesus monkey; experiment: Physical dependence capacity in rhesus monkey assessed as suppression/precipitation of abstinence syndrome at 0.4 to 6.4 mg/kg; type: organism-based, Macaca mulatta; design: dose 0.4-6.4 mg/kg; conditions: in vivo
How it was run: (§1)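 Monkey single-dose suppression test for physical dependence capacity. Abstinence signs were scored for suppression or precipitation across the dose range given in each line.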

[4] = test system: Rhesus monkey; experiment: Narcotic antagonist activity in morphine-dependent monkey assessed as precipitation of abstinence syndrome; type: functional, organism-based; conditions: Macaca mulatta; how it was run: as §1
[5] = test system: Rhesus monkey; experiment: Physical dependence capacity in rhesus monkey assessed as suppression/precipitation of abstinence syndrome at 0.5 to 8 mg/kg; type: organism-based, Macaca mulatta; design: dose 0.5-8 mg/kg; conditions: in vivo; how it was run: as §1
[6] = test system: Mus musculus; experiment: Toxicity in mouse at 50 mg/kg, sc; type: organism-based; design: dose 50 mg/kg, route subcutaneous; conditions: in vivo
[7] = test system: Rhesus monkey; experiment: Physical dependence capacity in rhesus monkey assessed as suppression/precipitation of abstinence syndrome at 0.5 to 4 mg/kg; type: organism-based, Macaca mulatta; design: dose 0.5-4 mg/kg; conditions: in vivo; how it was run: as §1
[8] = test system: Rhesus monkey; experiment: Physical dependence capacity in rhesus monkey assessed as suppression/precipitation of abstinence syndrome at 0.5 to 1 mg/kg; type: organism-based, Macaca mulatta; design: dose 0.5-1 mg/kg; conditions: in vivo; how it was run: as §1
[9] = species on record: Mus musculus

Row | Structure (SMILES) | ED50 [2] [mg/kg] | Activity [4] | further results
1 | Br.CN1CC[C@]23CCCC[C@@H]2[C@@H](Cc2ccc(O)cc23)C1 | 2.1 | – | Activity [1]: Toxic
2 | Br.CN1CC[C@]23CCCC[C@H]2[C@@H](Cc2ccc(O)cc23)C1 | 0.8 | – | Activity [3]: Non-toxic
3 | Oc1ccc2c(c1)[C@@]13CCCC[C@H]1[C@@H](C2)CN(CC1CC1)CC3 (relative stereo) | 6.2 | inactive | Activity [5]: Non-toxic
4 | Oc1ccc2c(c1)[C@@]13CCCC[C@@H]1[C@@H](C2)CN(CC1CC1)CC3 (relative stereo) | – | inactive | Activity [6]: Toxic; Activity [7]: Non-toxic
5 | C=CCN1CC[C@]23CCCC[C@H]2[C@@H](Cc2ccc(O)cc23)C1 (relative stereo) | – | inactive | Activity [8]: Non-toxic; ED50 [9]: inactive
6 | C=CCN1CC[C@]23CCCC[C@@H]2[C@@H](Cc2ccc(O)cc23)C1 (relative stereo) | 19.6 | inactive | Activity [7]: Non-toxic
7 | COc1ccc2c(c1)[C@@]13CCCC[C@H]1[C@@H](C2)CN(C)CC3 | 3.4 | – | –
8 | CN1CC[C@]23c4c5ccc(O)c4O[C@H]2[C@@H](O)C=C[C@H]3[C@H]1C5.Cl [MORPHINE HYDROCHLORIDE] | 1.2 | – | –
9 | COc1ccc2c(c1)[C@@]13CCCC[C@@H]1[C@@H](C2)CN(C)CC3 | 8.1 | – | –
